Results published in ChEMBL document CHEMBL2380307, “Discovery of diarylurea P2Y(1) antagonists with improved aqueous solubility” (Bioorg Med Chem Lett, 2013).
One block for each compound: values may come before it.

Experiments:
[1] = Lipophilicity, log P of the compound by RP-HPLC analysis; assay type: physicochemical
Liver microsomes [2] = experiment: (§1) Metabolic stability in human liver microsome assessed as compound remaining after 10 mins; assay type: ADME; settings: microsomes, 10 min
Liver microsomes [3] = experiment: (§2) Metabolic stability in rat liver microsomes assessed as compound remaining after 10 mins; assay type: ADME, Microsome; settings: microsomes, 10 min
How it was run: (§3)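 Liver microsomes incubated for 10 min; read-out is percentage of parent remaining.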

Plasma [4] = experiment: Plasma concentration in rat at 1 mg/kg, iv followed by administered 25 mg/kg/hr of sustaining dose; assay type: ADME, organism-based; settings: in vivo
How it was run: (§4)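 Rats pretreated IV with a loading dose plus sustaining infusion (1 + 2.5, 1 + 5, 1 + 10 or 1 + 25 mg/kg + mg/kg/h). Arterial thrombosis was induced with FeCl2, and thrombus weight was measured; plasma concentrations were measured at each dose. n=6–8 per dose. Vehicle controls received 10% DMA/90% 5% dextrose IV.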

Plasma [5] = experiment: Plasma concentration in rat at 1 mg/kg, iv followed by administered 10 mg/kg/hr of sustaining dose; assay type: ADME, organism-based; settings: in vivo; how it was run: as §4
Plasma [6] = experiment: Plasma concentration in rat at 1 mg/kg, iv followed by administered 5 mg/kg/hr of sustaining dose; assay type: ADME, organism-based; settings: in vivo; how it was run: as §4
Plasma [7] = experiment: Plasma concentration in rat at 1 mg/kg, iv followed by administered […] of sustaining dose; assay type: ADME, organism-based; settings: in vivo
Plasma [8] = experiment: Plasma concentration in rabbit cuticle bleeding model at 15 mg/kg, iv followed by administered 23.4 mg/kg/hr of sustaining dose; assay type: ADME, organism-based, Oryctolagus cuniculus; settings: in vivo
How it was run: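 Rabbit cuticle bleeding model with IV loading dose plus sustaining infusion (15 or 9 mg/kg + 23.4 mg/kg/h). Measured ex vivo platelet aggregation blockade, cuticle bleeding time, average plasma concentration and blood pressure.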

[9] = Half life in rat at 1 mg/kg, iv; assay type: ADME, organism-based; design: dose 1 mg/kg, route intravenous; settings: in vivo
How it was run: (§5)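 Rat PK. Dosing was either 1 mg/kg IV/PO in 10% DMAC/10% EtOH/10% cremophor/70% H2O, or 1 mg/kg IV in 10% EtOH/10% cremophor/80% H2O, or 2 mg/kg IV with 5 mg/kg PO in 10% EtOH/10% cremophor/80% H2O. Read-outs: CL, Vss, t1/2, F.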

[10] = Clearance in rat at 1 mg/kg, iv; assay type: ADME, organism-based; design: dose 1 mg/kg, route intravenous; settings: in vivo; how it was run: as §5
[11] = Volume of distribution at steady state in rat at 1 mg/kg, iv; assay type: ADME, organism-based; design: dose 1 mg/kg, route intravenous; settings: in vivo, read-out: Vdss
How it was run: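 Rat PK: single 1 mg/kg IV dose in 10% EtOH/10% cremophor/80% H2O. Vss was derived from plasma concentration–time data.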

[12] = as §2; assay type: ADME, Microsome; settings: liver microsomes, read-out: Stability; how it was run: as §3
[13] = Oral bioavailability in rat at 1 mg/kg; assay type: ADME, organism-based; settings: in vivo; how it was run: as §5
Rattus norvegicus = experiment: Volume of distribution at steady state in rat at 1 mg/kg, iv and po; assay type: ADME, organism-based; design: dose 1 mg/kg, route oral; settings: in vivo
How it was run: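 Rats dosed at 1 mg/kg by both IV and PO routes in 10% DMAC/10% EtOH/10% cremophor/70% H2O. Steady-state volume of distribution was derived from the IV plasma profile.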

[14] = Half life in rat at 1 mg/kg, iv and po; assay type: ADME, organism-based; design: dose 1 mg/kg, route oral; settings: in vivo; how it was run: as §5
[15] = Permeability from apical to basolateral side of human Caco2 cells; assay type: ADME, cell-based; settings: Caco-2, read-out: permeability
[16] = as §1; assay type: ADME, microsomes; settings: liver microsomes, read-out: Stability
[17] = Half life in rat at 2 mg/kg, iv and 5 mg/kg, po; assay type: ADME, organism-based; settings: in vivo; how it was run: as §5
[18] = Oral bioavailability in rat at 5 mg/kg; assay type: ADME, organism-based; settings: in vivo; how it was run: as §5
[19] = Volume of distribution at steady state in rat at 2 mg/kg, iv and 5 mg/kg, po; assay type: ADME, organism-based; settings: in vivo, read-out: Vdss
How it was run: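 Rats given 2 mg/kg IV and 5 mg/kg PO in 10% EtOH/10% cremophor/80% H2O. Vss was obtained from the IV pharmacokinetic profile.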

[20] = Clearance in rat at 2 mg/kg, iv and 5 mg/kg, po; assay type: ADME, organism-based; settings: in vivo; how it was run: as §5

logP [1]: 5.8
SMILES: CC(C)(C)c1ccccc1Oc1ncccc1NC(=O)Nc1ccc(N2CCN(Cc3ccccc3)CC2)cc1

logP [1]: 5.7
bioavailability [13]: 7%
Vdss (Rattus norvegicus): 5.6 L/kg
half-life [14]: 15 h
Papp A→B [15]: 2.1 ×10⁻⁶ cm/s
remaining at 10 min [12]: 86%
SMILES: CC(C)(C)c1ccccc1Oc1ncccc1NC(=O)Nc1ccc(OC(F)(F)F)cc1

logP [1]: 5.2
SMILES: COCC1(c2ccc(NC(=O)Nc3cccnc3Oc3ccccc3C(C)(C)C)cc2)CC1

logP [1]: 4.5
SMILES: CC(C)CN1CCC(COc2ccc(NC(=O)Nc3cccnc3Oc3ccccc3C(C)(C)C)cc2)CC1

logP [1]: 4.2
SMILES: CN(C)Cc1ccc(NC(=O)Nc2cccnc2Oc2ccccc2C(C)(C)C)c(F)c1

logP [1]: 5.5
SMILES: CC(C)(C)c1ccccc1Oc1ncccc1NC(=O)Nc1ccc(N2CCCCC2)cc1

logP [1]: 3.7
SMILES: CC(C)(C)c1ccccc1Oc1ncccc1NC(=O)Nc1ccc(C2(CN3CCCC3)CC2)cc1

logP [1]: 5.1
SMILES: COC(=O)C1(c2ccc(NC(=O)Nc3cccnc3Oc3ccccc3C(C)(C)C)cc2)CC1

logP [1]: 4.6
SMILES: CC(C)(C)c1ccccc1Oc1ncccc1NC(=O)Nc1ccc(C2(CO)CC2)cc1

logP [1]: 4.5
SMILES: CC(C)(C)c1ccccc1Oc1ncccc1NC(=O)Nc1ccc(N2CCOCC2)cc1F

logP [1]: 3.9
SMILES: CN1CCN(c2ccc(NC(=O)Nc3cccnc3Oc3ccccc3C(C)(C)C)cc2)CC1

logP [1]: 5.1
remaining at 10 min [16]: 12%
Stability (Liver microsomes [3]): Unstable
SMILES: CN(C)CC(C)(C)COc1ccc(NC(=O)Nc2cccnc2Oc2ccccc2C(C)(C)C)cc1

logP [1]: 3.2
SMILES: CC(C)(C)c1ccccc1Oc1ncccc1NC(=O)Nc1ccc(N2CCNCC2)cc1

The remaining lines, values behind:

SMILES: CN(C)CC(C)(C)COc1ccc(NC(=O)Nc2cccnc2Oc2ccccc2C(C)(C)C)c(F)c1
logP [1]: 5.2
Stability (Liver microsomes [2]): Unstable
Stability (Liver microsomes [3]): Unstable

SMILES: CN(C)Cc1ccccc1-c1ccc(NC(=O)Nc2cccnc2Oc2ccccc2C(C)(C)C)c(F)c1
logP [1]: 5.3
concentration (Plasma [4]): 13.7 µM
concentration (Plasma [5]): 8.5 µM
concentration (Plasma [6]): 3.6 µM
concentration (Plasma [7]): 1.3 µM
concentration (Plasma [8]): 5 µM
Stability (Liver microsomes [2]): Unstable
half-life [9]: 1.5 h
clearance [10]: 158 mL/min/kg
Vd [11]: 8.7 L/kg
remaining at 10 min [12]: 24%

SMILES: CC(C)(C)c1ccccc1Oc1ncccc1NC(=O)Nc1ccc(OCC2CCN(Cc3ccccc3)CC2)cc1F
logP [1]: 5.8

SMILES: CN(C)CC(C)(C)COc1ccc(NC(=O)Nc2cccnc2Oc2ccccc2[Si](C)(C)C)cc1
logP [1]: 4.7
remaining at 10 min [16]: 29%

SMILES: CC(C)CN1CCC(COc2ccc(NC(=O)Nc3cccnc3Oc3ccccc3C(C)(C)C)c(F)c2)CC1
logP [1]: 5.2
half-life [17]: 3.4 h
bioavailability [18]: 40%
Vd [19]: 5 L/kg
clearance [20]: 22 mL/min/kg
Papp A→B [15]: 1.6 ×10⁻⁶ cm/s
remaining at 10 min [12]: 67%

SMILES: CC(C)(C)c1ccccc1Oc1ncccc1NC(=O)Nc1ccc(-c2ccccc2CO)cc1F
logP [1]: 5.5

SMILES: CN(C)Cc1ccc(-c2ccc(NC(=O)Nc3cccnc3Oc3ccccc3C(C)(C)C)c(F)c2)cc1
logP [1]: 5.4

SMILES: CC(C)CCN1CCC(COc2ccc(NC(=O)Nc3cccnc3Oc3ccccc3C(C)(C)C)c(F)c2)CC1
logP [1]: 5.5

SMILES: CN(C)Cc1cccc(-c2ccc(NC(=O)Nc3cccnc3Oc3ccccc3C(C)(C)C)c(F)c2)c1
logP [1]: 5.5

SMILES: CC(C)N1CCC(COc2ccc(NC(=O)Nc3cccnc3Oc3ccccc3C(C)(C)C)c(F)c2)CC1
logP [1]: 3.8
